Data on 5 compounds can be found in ChEMBL document CHEMBL4229340, “Attaching NorA efflux pump inhibitors to methylene blue enhances antimicrobial photodynamic inactivation of Escherichia coli and Acinetobacter baumannii in vitro and in vivo” (Bioorg Med Chem Lett, 2018).

Series [1] relates to Acinetobacter baumannii. In words: Dark toxicity against Acinetobacter baumannii AB Iraqi 007 infected in BALB/c mouse needle back-scratch wound abrasion infection model assessed as reduction in bacterial load in shaved dorsal surfaces of mouse after 15 mins measured after 12 days by bioluminescence imaging method. Type of series: organism-based. The following applies: in vivo. A digest of the protocol: (§1)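 Bioluminescent A. baumannii inoculated into needle-scratch wounds on shaved mouse backs. Sites got 40 μL of a 250 μM stock of compound, then 652 nm red light at 0, 12, 36, 84, 108 and 120 J/cm2, or were kept dark (dark controls). Normalized wound RLU (mean ± SEM, 4-6 mice/group) was imaged during illumination, then daily for 14 days.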

In series [2] the test system is Acinetobacter baumannii. In words: Dark toxicity against Acinetobacter baumannii AB Iraqi 007 infected in BALB/c mouse needle back-scratch wound abrasion infection model assessed as bacterial load in shaved dorsal surfaces of mouse after 15 mins measured after 1 day by bioluminescence imaging method. Type of series: organism-based. The conditions noted are these: in vivo. The method, boiled down: as §1

Series [3] relates to Escherichia coli. In words: Dark toxicity against enteropathogenic Escherichia coli WS2572 infected in BALB/c mouse full-thickness third-degree burn infection model assessed as reduction in bacterial load in shaved dorsal surfaces of mouse after 15 mins measured after 1 day by bioluminescence imaging method. Type of series: organism-based. The conditions noted are these: in vivo. A digest of the protocol: (§2)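 Mouse full-thickness third-degree burn on the shaved back, inoculated with bioluminescent EPEC WS2572. Wounds got 40 μL of 250 μM stock compound, then 652 nm red light at 0, 12, 36, 84, 108 and 120 J/cm2 or no light. Normalized wound RLU (mean ± SEM, 4-6 mice/group) was imaged during illumination and daily for 14 days after.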

The test system of series [4] is Escherichia coli. Put plainly: Photodynamic antibacterial activity against enteropathogenic Escherichia coli WS2572 infected in BALB/c mouse full-thickness third-degree burn infection model assessed as reduction in bacterial load in shaved dorsal surfaces of mouse after 15 mins followed by up to 120 J/cm'2 irradiation with red light over 20 mins by bioluminescence imaging method. Type of series: functional. Also noted: scale not given: the % may be the effect or the level left. A digest of the protocol: as §2

In series [5] the test system is Escherichia coli. In words: Dark toxicity against wild type Escherichia coli K-12 assessed as reduction in bacterial load at 1 to 20 uM incubated for 30 mins. Type of series: organism-based. The following applies: in vitro, 0.5 h. A digest of the protocol: (§3)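 E. coli K-12 and isogenic TolC knockout JW5503-1 were exposed to compound at 1-20 μM, then illuminated with 652 nm red light at 100 mW/cm2 to 6 J/cm2, or kept dark. Serially diluted aliquots were plated for CFU and survival fraction determined. Mean ± SEM from three independent experiments.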

Series [6] deals with Escherichia coli. In words: Photodynamic antibacterial activity against wild type Escherichia coli K-12 assessed as bacterial killing at 20 uM incubated for 30 mins followed by 6 J/cm'2 irradiation with red light relative to control. Type of series: functional. A digest of the protocol:
as §3

Series [7] concerns Escherichia coli. Put plainly: Photodynamic antibacterial activity against wild type Escherichia coli K-12 assessed as bacterial killing at 10 uM incubated for 30 mins followed by 6 J/cm'2 irradiation with red light relative to control. Type of series: functional. The method, boiled down:
as §3

Series [8] deals with Acinetobacter baumannii. Put plainly: Dark toxicity against Acinetobacter baumannii AB Iraqi 007 infected in BALB/c mouse needle back-scratch wound abrasion infection model assessed as reduction in bacterial load in shaved dorsal surfaces of mouse measured after 15 mins by bioluminescence imaging method. Type of series: organism-based. Also noted: scale not given: the % may be the effect or the level left. The conditions noted are these: in vivo, 0.25 h. The method, boiled down: as §1

The test system of series [9] is Acinetobacter baumannii. In words: Dark toxicity against wild type Acinetobacter baumannii AB007 assessed as reduction in bacterial load at 1 to 20 uM incubated for 30 mins. Type of series: organism-based. The conditions noted are these: in vitro, 0.5 h. The method, boiled down: (§4)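 A. baumannii AB007 was exposed to compound at 1-20 μM, with or without red-light illumination, alongside dark controls. Survival fraction came from CFU counts. Mean ± SEM from three independent experiments.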

For series [10], the system named is Escherichia coli. In words: Dark toxicity against enteropathogenic Escherichia coli WS2572 infected in BALB/c mouse full-thickness third-degree burn infection model assessed as reduction in bacterial load in shaved dorsal surfaces of mouse measured after 15 mins by bioluminescence imaging method. Type of series: organism-based. Also noted: scale not given: the % may be the effect or the level left. The following applies: in vivo, 0.25 h. The method, boiled down:
as §2

In series [11] the test system is Escherichia coli. In words: Photodynamic antibacterial activity against TolC deficient Escherichia coli JW5503-1 assessed as bacterial killing at 20 uM incubated for 30 mins followed by 6 J/cm'2 irradiation with red light relative to control. Type of series: functional. The method, boiled down: as §3
Series [12] relates to Acinetobacter baumannii. In words: Photodynamic antibacterial activity against Acinetobacter baumannii AB Iraqi 007 infected in BALB/c mouse needle back-scratch wound abrasion infection model assessed as reduction in bacterial load in shaved dorsal surfaces of mouse after 15 mins followed by up to 120 J/cm'2 irradiation with red light over 20 mins measured after 1 day by bioluminescence imaging method. Type of series: functional. Also noted: scale not given: the % may be the effect or the level left. A digest of the protocol: as §1

Series [13] has as its system Acinetobacter baumannii. In words: Photodynamic antibacterial activity against Acinetobacter baumannii AB Iraqi 007 infected in BALB/c mouse needle back-scratch wound abrasion infection model assessed as reduction in bacterial load in shaved dorsal surfaces of mouse after 15 mins followed by 36 J/cm'2 irradiation with red light over 20 mins by bioluminescence imaging method. Type of series: functional. Also noted: scale not given: the % may be the effect or the level left. A digest of the protocol:
as §1

For series [14], the system named is Escherichia coli. Put plainly: Dark toxicity against TolC deficient Escherichia coli JW5503-1 assessed as reduction in bacterial load at 1 to 20 uM incubated for 30 mins. Type of series: organism-based. The following applies: in vitro, 0.5 h. The method, boiled down: as §3
The test system of series [15] is Acinetobacter baumannii. Put plainly: Photodynamic antibacterial activity against wild type Acinetobacter baumannii AB007 assessed as bacterial killing at 20 uM incubated for 30 mins followed by 6 J/cm'2 irradiation with red light relative to control. Type of series: functional. A digest of the protocol:
as §4

For series [16], the system named is Escherichia coli. In words: Photodynamic antibacterial activity against enteropathogenic Escherichia coli WS2572 infected in BALB/c mouse full-thickness third-degree burn infection model assessed as reduction in bacterial load in shaved dorsal surfaces of mouse after 15 mins followed by up to 120 J/cm'2 irradiation with red light over 20 mins measured after 12 days by bioluminescence imaging method. Type of series: functional, organism-based. The method, boiled down:
as §2

For series [17], the system named is Escherichia coli. Put plainly: Photodynamic antibacterial activity against TolC deficient Escherichia coli JW5503-1 assessed as bacterial killing at 10 uM incubated for 30 mins followed by 6 J/cm'2 irradiation with red light relative to control. Type of series: functional. A digest of the protocol:
as §3

The subject of series [18] is Escherichia coli. In words: Photodynamic antibacterial activity against enteropathogenic Escherichia coli WS2572 infected in BALB/c mouse full-thickness third-degree burn infection model assessed as reduction in bacterial load in shaved dorsal surfaces of mouse after 15 mins followed by up to 120 J/cm'2 irradiation with red light over 20 mins measured after 1 day by bioluminescence imaging method. Type of series: functional, organism-based. The method, boiled down:
as §2

For series [19], the system named is Acinetobacter baumannii. Put plainly: Photodynamic antibacterial activity against Acinetobacter baumannii AB Iraqi 007 infected in BALB/c mouse needle back-scratch wound abrasion infection model assessed as reduction in bacterial load in shaved dorsal surfaces of mouse after 15 mins followed by 108 J/cm'2 irradiation with red light over 20 mins by bioluminescence imaging method. Type of series: functional, organism-based. The method, boiled down: as §1

Series [20] has as its system Acinetobacter baumannii. In words: Photodynamic antibacterial activity against Acinetobacter baumannii AB Iraqi 007 infected in BALB/c mouse needle back-scratch wound abrasion infection model assessed as reduction in bacterial load in shaved dorsal surfaces of mouse after 15 mins followed by up to 120 J/cm'2 irradiation with red light over 20 mins measured after 10 days by bioluminescence imaging method. Type of series: functional, organism-based. The method, boiled down: as §1

In series [21] the test system is Acinetobacter baumannii. Put plainly: Photodynamic antibacterial activity against Acinetobacter baumannii AB Iraqi 007 infected in BALB/c mouse needle back-scratch wound abrasion infection model assessed as reduction in bacterial load in shaved dorsal surfaces of mouse after 15 mins followed by up to 120 J/cm'2 irradiation with red light over 20 mins measured up to 6 days by bioluminescence imaging method. Type of series: functional, organism-based. The method, boiled down: as §1

Series [22] relates to Acinetobacter baumannii. In words: Photodynamic antibacterial activity against Acinetobacter baumannii AB Iraqi 007 infected in BALB/c mouse needle back-scratch wound abrasion infection model assessed as reduction in bacterial load in shaved dorsal surfaces of mouse after 15 mins followed by 84 J/cm'2 irradiation with red light over 20 mins by bioluminescence imaging method. Type of series: functional, organism-based. A digest of the protocol:
as §1

Series [23] relates to Escherichia coli. In words: Photodynamic antibacterial activity against enteropathogenic Escherichia coli WS2572 infected in BALB/c mouse full-thickness third-degree burn infection model assessed as reduction in bacterial load in shaved dorsal surfaces of mouse after 15 mins followed by 84 J/cm'2 irradiation with red light over 20 mins by bioluminescence imaging method. Type of series: functional, organism-based. A digest of the protocol:
as §2

Series [24] relates to Escherichia coli. Put plainly: Photodynamic antibacterial activity against enteropathogenic Escherichia coli WS2572 infected in BALB/c mouse full-thickness third-degree burn infection model assessed as reduction in bacterial load in shaved dorsal surfaces of mouse after 15 mins followed by up to 120 J/cm'2 irradiation with red light over 20 mins measured after 10 days by bioluminescence imaging method. Type of series: functional, organism-based. The method, boiled down:
as §2

Series [25] has as its system Escherichia coli. In words: Photodynamic antibacterial activity against enteropathogenic Escherichia coli WS2572 infected in BALB/c mouse full-thickness third-degree burn infection model assessed as reduction in bacterial load in shaved dorsal surfaces of mouse after 15 mins followed by 36 J/cm'2 irradiation with red light over 20 mins by bioluminescence imaging method. Type of series: functional. Also noted: scale not given: the % may be the effect or the level left. A digest of the protocol:
as §2

Active and inactive are the calls of the source. The rule behind the calls is not given here.

As to `CN(C)c1ccc2nc3ccc(N(C)C)cc3[s+]c2c1.[Cl-]` [METHYLENE BLUE ANHYDROUS], the Activity entry in series [1] was “Toxic”; in series [2], above 50%; in [3] it was “Not Active”; in series [4], 90%; in series [5], “Non-Toxic”; in series [8], below 25%. The Activity result in [9] is “Non-Toxic”; in series [10], 25%; in series [12] it was above 50%; in [13], 50%; in series [14] it was “Non-Toxic”. In addition, the LCK was 2.5 in series [6], 2 in [7] and 3.5 in series [11].
`CN(C)c1ccc2nc3ccc(=[N+](C)C)cc-3sc2c1`: the outcome in series [15], in series [16], in [17], in [19] and in series [20] was Active. Also, in series [18], the outcome was inactive.
As to `CN(CCN(C)c1ccc2nc3ccc(N(C)C)cc3[s+]c2c1)Cc1ccc(-c2cc3cc([N+](=O)[O-])ccc3[nH]2)cc1.[Cl-]`, the result in series [15], in series [21] and in series [22] was Active. Besides, the Activity entry is “Toxic” in [1]; above 50% in [2]; “Non-Toxic” in [5]; below 25% in [8]; “Non-Toxic” in [9]; 95% in series [13]. The Activity result in series [14] is listed as “Non-Toxic”. Moreover, the LCK worked out at 2 in series [17], 4 in series [6], 2 in series [7] and 7 in series [11].
Consider `CN(CCCOc1ccccc1NC(=O)Nc1ccc2ccccc2c1)CCN(C)c1ccc2nc3ccc(N(C)C)cc3[s+]c2c1.[Cl-]`, for which the LCK is 4 in [15], 3 in [6] and 4.5 in series [11]. For the same compound, the Activity result in series [5], in series [9] and in [14] was “Non-Toxic” in each case.
`CN(CCN(C)c1ccc2nc3ccc(N(C)C)cc3[s+]c2c1)C(=O)c1ccc(-c2cc3cc([N+](=O)[O-])ccc3[nH]2)cc1.[Cl-]`: the LCK was 4 in [15], 6 in [17], 6 in [6] and 4 in [7]. In addition, the Activity result is reported as “Non-Toxic” in series [5]; “Non-Toxic” in [9]; 40% in series [10]; 80% in series [25]; “Non-Toxic” in series [14]. Besides, the outcome in [23], in [24] and in [11] was Active.
